# Assay results published in ChEMBL document CHEMBL1155429, “Discovery of a biaryl cyclohexene carboxylic acid (MK-6892): a potent and selective high affinity niacin receptor full agonist with reduced flushing profiles in animals as a preclinical candidate” (J Med Chem, 2010).
# Activity calls are given as the source filed them.
# Assays:
# [1] = target: Hydroxycarboxylic acid receptor 3 (Homo sapiens) (UniProt P49019); assay: Binding affinity to GPR109B
# Canis lupus familiaris = species: Canis lupus familiaris; assay: (§1) Agonist activity at dog nicotinic acid receptor by [35S]GTPgammaS binding assay; format: functional
# Procedure, shortened: (§2)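 [35S]GTPγS exchange functional assay on membranes from cells expressing the dog NA receptor; full agonism judged relative to NA; EC50 determined.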
# [2] = target: Hydroxycarboxylic acid receptor 1 (Homo sapiens) (UniProt Q9BXC0); assay: Binding affinity to GPR81
# Sequence of Hydroxycarboxylic acid receptor 1 (Homo sapiens) (Q9BXC0 whole entry): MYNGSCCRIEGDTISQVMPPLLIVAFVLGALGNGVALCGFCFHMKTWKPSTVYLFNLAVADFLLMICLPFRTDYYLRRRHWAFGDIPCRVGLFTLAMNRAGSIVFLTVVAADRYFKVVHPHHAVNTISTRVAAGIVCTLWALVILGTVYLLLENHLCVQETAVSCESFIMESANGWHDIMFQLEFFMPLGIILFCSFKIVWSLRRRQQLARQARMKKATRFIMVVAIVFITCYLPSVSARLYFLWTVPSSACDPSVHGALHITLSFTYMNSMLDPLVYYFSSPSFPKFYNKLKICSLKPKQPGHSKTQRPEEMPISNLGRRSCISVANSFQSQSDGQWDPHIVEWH
# Rattus norvegicus [3] = assay: (§3) Bioavailability in rat at 1.0 mg/kg, iv or 2 mg/kg, po; format: ADME, organism-based; conditions: in vivo
# Procedure, shortened: (§4)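 PK: iv 1.0 mpk in DMSO/Tween-80/water (5:10:85) for rats, EtOH/PEG400/water (10:40:50) for dogs and monkeys; oral 2 mpk in 0.5% methylcellulose for rats and dogs.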
# Rattus norvegicus [4] = assay: (§5) Half life in rat at 1.0 mg/kg, iv or 2 mg/kg, po; format: ADME, organism-based; conditions: in vivo; procedure, shortened: as §4
# Rattus norvegicus [5] = assay: (§6) Volume of distribution in rat at 1.0 mg/kg, iv or 2 mg/kg, po; format: ADME, organism-based; conditions: in vivo; procedure, shortened: as §4
# [6] = Volume of distribution in dog at 1.0 mg/kg, iv or 2 mg/kg, po; format: ADME, organism-based, Canis lupus familiaris; conditions: in vivo; procedure, shortened: as §4
# [7] = Bioavailability in dog at 1.0 mg/kg, iv or 2 mg/kg, po; format: ADME, organism-based, Canis lupus familiaris; conditions: in vivo; procedure, shortened: as §4
# [8] = Half life in dog at 1.0 mg/kg, iv or 2 mg/kg, po; format: ADME, organism-based, Canis lupus familiaris; conditions: in vivo; procedure, shortened: as §4
# [9] = Clearance in rat at 1.0 mg/kg, iv or 2 mg/kg, po; format: ADME, organism-based; conditions: in vivo; procedure, shortened: as §4
# [10] = as §3; format: ADME, organism-based; conditions: in vivo; procedure, shortened: as §4
# [11] = as §5; format: ADME, organism-based; conditions: in vivo; procedure, shortened: as §4
# [12] = Clearance in dog at 1.0 mg/kg, iv or 2 mg/kg, po; format: ADME, organism-based, Canis lupus familiaris; conditions: in vivo; procedure, shortened: as §4
# [13] = as §6; format: ADME, organism-based; conditions: in vivo; procedure, shortened: as §4
# [14] = Half life in rhesus monkey at 1.0 mg/kg, iv or 2 mg/kg, po; format: ADME, organism-based, Macaca mulatta; conditions: in vivo; procedure, shortened: as §4
# [15] = Drug level in wild-type C57BL/6 mouse blood at 100 mg/kg, po after 15 mins; format: ADME, organism-based; parameters: dose 100 mg/kg, route oral
# Procedure, shortened: (§7)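 Fed wild-type or NA receptor null mice on C57Bl/6 background dosed orally at 100 mpk; blood drawn 15 min postdose for plasma FFA and compound blood level; n = 8/group.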
# Canis familiaris [16] = assay: Antilipolytic activity in po dosed dog assessed as drug concentration causing maximum reduction plasma free fatty acids levels; format: functional, Canis lupus familiaris
# Procedure, shortened: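 Dose-based dog measure: dose producing maximal plasma FFA suppression after oral dosing in fasted conscious dogs, read from oral dose-ranging FFA data.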
# [17] = Bioavailability in rhesus monkey at 1.0 mg/kg, iv or 2 mg/kg, po; format: ADME, organism-based, Macaca mulatta; conditions: in vivo; procedure, shortened: as §4
# [18] = Volume of distribution in mouse at 1.0 mg/kg, iv or 2 mg/kg, po; format: ADME, organism-based; conditions: in vivo
# Cytochrome P450 2C9 = Cytochrome P450 2C9 (Homo sapiens, UniProt P11712); assay: Inhibition of CYP2C9; format: ADME
# Sequence of Cytochrome P450 2C9 (P11712 whole entry): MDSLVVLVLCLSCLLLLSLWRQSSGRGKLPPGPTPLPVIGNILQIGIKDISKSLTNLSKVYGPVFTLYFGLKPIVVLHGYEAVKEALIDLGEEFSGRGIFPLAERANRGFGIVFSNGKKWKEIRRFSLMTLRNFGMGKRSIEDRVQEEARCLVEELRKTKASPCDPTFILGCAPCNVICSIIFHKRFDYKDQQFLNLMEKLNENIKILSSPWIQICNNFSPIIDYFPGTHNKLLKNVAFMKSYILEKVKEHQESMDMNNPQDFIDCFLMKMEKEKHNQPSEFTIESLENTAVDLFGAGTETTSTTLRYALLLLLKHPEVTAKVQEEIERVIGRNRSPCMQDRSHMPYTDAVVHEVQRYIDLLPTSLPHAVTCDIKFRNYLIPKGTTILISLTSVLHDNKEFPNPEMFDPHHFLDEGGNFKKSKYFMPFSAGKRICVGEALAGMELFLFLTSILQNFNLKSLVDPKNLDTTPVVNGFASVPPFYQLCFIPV
# [19] = Volume of distribution in rhesus monkey at 1.0 mg/kg, iv or 2 mg/kg, po; format: ADME, organism-based, Macaca mulatta; conditions: in vivo; procedure, shortened: as §4
# [20] = Toxicity in po dosed dog assessed as Cmax at which threshold dose of vasodilation occurs in ears by spectrocolorimetry; format: organism-based, Canis lupus familiaris; conditions: in vivo, read-out: Activity
# Procedure, shortened: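 Oral dosing in conscious dogs; Cmax(TDV) = average maximal blood compound level at the threshold dose for vasodilation, which was assessed by ear spectrocolorimetry.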
# Canis familiaris [21] = assay: Antilipolytic activity in dog assessed as reduction plasma free fatty acids levels at 100 mg/kg, po; format: functional, Canis lupus familiaris; parameters: scale not given: the % may be the effect or the level left
# Procedure, shortened: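 Fasted conscious dogs dosed orally; plasma FFA followed over time relative to baseline; n = 3-7 per group.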
# Rattus norvegicus [22] = assay: Plasma concentration in rat at 100 mg/kg, ip; format: ADME, organism-based; parameters: dose 100 mg/kg, route intraperitoneal; conditions: in vivo
# Rattus norvegicus [23] = assay: Toxicity in rat assessed as induction of flushing-mediated vasodilation in ears at 100 mg/kg, sc by laser doppler flowmetry; conditions: in vivo
# [24] = Drug level in NA-receptor null C57BL/6 mouse blood at 100 mg/kg, po after 15 mins; format: ADME, organism-based; parameters: dose 100 mg/kg, route oral; procedure, shortened: as §7
# Canis familiaris [25] = assay: Toxicity in po dosed dog assessed as threshold dose at which induction of flushing-mediated-vasodilation occurs in ears by spectrocolorimetry; format: functional, Canis lupus familiaris
# Procedure, shortened: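 Conscious dogs dosed orally; flushing scored by ear spectrocolorimetry plus vocal and physical agitation; threshold dose = dose causing vasodilation in a subset of animals.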
# Rattus norvegicus [26] = assay: Toxicity in rat assessed as flushing-mediated vasodilation at 100 mg/kg, ip by laser doppler flowmetry; format: functional, organism-based; parameters: dose 100 mg/kg
# [27] = Half life in mouse at 1.0 mg/kg, iv or 2 mg/kg, po; format: ADME, organism-based; conditions: in vivo
# Cytochrome P450 2D6 = Cytochrome P450 2D6 (Homo sapiens, UniProt P10635); assay: Inhibition of CYP2D6; format: ADME
# Sequence of Cytochrome P450 2D6 (P10635 whole entry): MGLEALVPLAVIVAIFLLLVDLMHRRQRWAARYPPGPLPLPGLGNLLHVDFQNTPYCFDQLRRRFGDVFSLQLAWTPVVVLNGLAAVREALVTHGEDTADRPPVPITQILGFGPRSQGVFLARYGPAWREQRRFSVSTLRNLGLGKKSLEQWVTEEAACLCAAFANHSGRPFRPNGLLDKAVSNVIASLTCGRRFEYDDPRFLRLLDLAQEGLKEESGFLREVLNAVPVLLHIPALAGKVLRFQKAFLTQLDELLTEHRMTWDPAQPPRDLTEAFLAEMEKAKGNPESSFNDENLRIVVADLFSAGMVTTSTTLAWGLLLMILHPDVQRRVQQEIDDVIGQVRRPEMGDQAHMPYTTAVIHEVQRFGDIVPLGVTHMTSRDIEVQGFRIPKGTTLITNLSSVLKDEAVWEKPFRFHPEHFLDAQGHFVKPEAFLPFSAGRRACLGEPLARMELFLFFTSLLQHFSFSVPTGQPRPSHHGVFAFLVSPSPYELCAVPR
# Procedure, shortened: (§8)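 CYP2C8, 2D6 and 3A4 inhibition measured as IC50.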
# Rattus norvegicus [28] = assay: Toxicity in rat assessed as induction of induction of flushing-mediated vasodilation in ears at 100 mg/kg, sc by laser doppler flowmetry; format: functional, organism-based; parameters: dose 100 mg/kg
# Procedure, shortened: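 Anesthetized rats dosed subcutaneously in a dose-ranging study; ear blood perfusion monitored by laser Doppler flowmetry; n ≥ 5 per group.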
# [29] = Clearance in rhesus monkey at 1.0 mg/kg, iv or 2 mg/kg, po; format: ADME, organism-based, Macaca mulatta; conditions: in vivo; procedure, shortened: as §4
# [30] = Bioavailability in mouse at 1.0 mg/kg, iv or 2 mg/kg, po; format: ADME, organism-based; conditions: in vivo
# Rattus norvegicus [31] = assay: Antilipolytic activity in po dosed rat assessed as reduction plasma free fatty acids levels
# Cytochrome P450 2C8 = target: T1, Cytochrome P450 2C8 (Homo sapiens, UniProt P10632); assay: Inhibition of CYP2C8; format: ADME; procedure, shortened: as §8
# T1 sequence (P10632 whole entry): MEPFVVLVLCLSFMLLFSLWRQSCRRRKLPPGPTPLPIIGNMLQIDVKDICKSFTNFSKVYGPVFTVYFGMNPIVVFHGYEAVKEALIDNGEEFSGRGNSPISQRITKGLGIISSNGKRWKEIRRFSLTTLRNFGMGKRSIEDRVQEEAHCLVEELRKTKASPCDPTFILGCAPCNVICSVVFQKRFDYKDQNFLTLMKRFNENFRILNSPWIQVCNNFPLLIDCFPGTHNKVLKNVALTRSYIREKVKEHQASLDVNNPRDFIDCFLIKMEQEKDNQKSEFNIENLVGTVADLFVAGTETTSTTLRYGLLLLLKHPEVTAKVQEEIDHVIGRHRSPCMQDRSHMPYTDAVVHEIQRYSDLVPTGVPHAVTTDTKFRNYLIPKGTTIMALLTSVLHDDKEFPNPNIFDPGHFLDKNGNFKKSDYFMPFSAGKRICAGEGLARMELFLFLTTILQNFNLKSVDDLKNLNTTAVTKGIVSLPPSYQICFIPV
# Canis familiaris [32] = assay: Antilipolytic activity in po dosed dog assessed as reduction plasma free fatty acids levels; conditions: Canis lupus familiaris
# Rattus norvegicus [33] = assay: Toxicity in ip dosed rat assessed as induction of induction of flushing-mediated vasodilation in ears by laser doppler flowmetry; format: functional
# Rattus norvegicus [34] = assay: Antilipolytic activity in rat assessed as reduction plasma free fatty acids levels at 100 mg/kg, po; format: functional; parameters: scale not given: the % may be the effect or the level left
# Procedure, shortened: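 Conscious rats dosed orally, dose range 1–100 mpk; plasma FFA measured over 4 h and expressed relative to t = 0 level; n ≥ 5 per group.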
# Mus musculus [35] = assay: Antilipolytic activity in wild-type C57BL/6 mouse assessed as reduction plasma free fatty acids levels at 100 mg/kg, po after 15 mins; format: functional; parameters: scale not given: the % may be the effect or the level left; procedure, shortened: as §7
# Mus musculus [36] = assay: Antilipolytic activity in NA-receptor null C57BL/6 mouse assessed as reduction plasma free fatty acids levels at 100 mg/kg, po after 15 mins; format: functional, organism-based; parameters: dose 100 mg/kg; procedure, shortened: as §7
# [37] = Clearance in mouse at 1.0 mg/kg, iv or 2 mg/kg, po; format: ADME, organism-based; conditions: in vivo
# [38] = as §1; format: functional, Canis lupus familiaris; procedure, shortened: as §2
# Sequence of Hydroxycarboxylic acid receptor 3 (Homo sapiens) (P49019 whole entry): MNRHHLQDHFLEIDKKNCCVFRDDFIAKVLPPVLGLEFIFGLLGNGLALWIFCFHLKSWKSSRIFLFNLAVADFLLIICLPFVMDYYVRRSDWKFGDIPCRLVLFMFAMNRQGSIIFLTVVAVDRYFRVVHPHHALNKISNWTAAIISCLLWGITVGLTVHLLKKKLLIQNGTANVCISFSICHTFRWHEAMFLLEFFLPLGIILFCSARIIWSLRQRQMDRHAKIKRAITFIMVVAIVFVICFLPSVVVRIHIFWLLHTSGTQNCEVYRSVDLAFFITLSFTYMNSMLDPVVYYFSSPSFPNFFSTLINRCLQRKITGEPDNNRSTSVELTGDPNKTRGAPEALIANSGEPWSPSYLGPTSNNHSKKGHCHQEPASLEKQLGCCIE
smiles,measurement,setting,value
"CC(Cc1nc(-c2ccc(O)cn2)no1)C(=O)NC1=C(C(=O)O)CCCC1 (single isomer, unassigned; enantiomer B) [listing 1 of 2 here]",Activity,[1],inactive
same,Activity,Canis lupus familiaris,Active
same,Activity,[2],inactive
"CC(Cc1nc(-c2ccc(O)cn2)no1)C(=O)NC1=C(C(=O)O)CCCC1 (single isomer, unassigned; enantiomer B) [listing 2 of 2 here]",F,Rattus norvegicus [3],23%
same,t1/2,Rattus norvegicus [4],4.1 h
same,Vd,Rattus norvegicus [5],0.25 L/kg
O=C(CCc1nc(-c2ccc(O)cn2)no1)Nc1ccccc1C(=O)O,Activity,[1],inactive
same,Activity,Canis lupus familiaris,Active
same,Activity,[2],inactive
O=C(CCc1nc(-c2ccc(O)cn2)no1)NC1=C(C(=O)O)CCCC1,Activity,[1],inactive
same,Vd,[6],0.18 L/kg
same,bioavailability,[7],33%
same,half-life,[8],126 min
same,clearance,[9],2 mL/min/kg
same,bioavailability,[10],22%
same,half-life,[11],120 min
same,clearance,[12],1.3 mL/min/kg
same,Vd,[13],0.11 L/kg
same,Activity,Canis lupus familiaris,Active
same,Activity,[2],inactive
"CC(Cc1nc(-c2ccc(O)cn2)no1)C(=O)NC1=C(C(=O)O)CCCC1 (single isomer, unassigned) [listing 1 of 2 here]",clearance,[9],1.1 mL/min/kg
same,bioavailability,[10],19%
same,half-life,[11],216 min
same,Vd,[13],0.21 L/kg
CC(C)(Cc1nc(-c2ccc(O)cn2)no1)C(=O)NC1=C(C(=O)O)CCCC1,Activity,[1],inactive
same,half-life,[14],294 min
same,concentration at 0.25 h,[15],229 µM
same,Vd,[6],0.27 L/kg
same,Activity,Canis familiaris [16],10 mg/kg
same,bioavailability,[17],14%
same,bioavailability,[7],90%
same,Vd,[18],0.2 L/kg
same,IC50,Cytochrome P450 2C9,39 µM
same,Vd,[19],0.08 L/kg
same,half-life,[8],456 min
same,clearance,[9],0.4 mL/min/kg
same,bioavailability,[10],24%
same,Cmax,[20],182 µM
same,Activity,Canis familiaris [21],85%
same,half-life,[11],258 min
same,clearance,[12],1.8 mL/min/kg
same,concentration,Rattus norvegicus [22],555 µM
same,Vd,[13],0.15 L/kg
same,Activity,Rattus norvegicus [23],Toxic
same,concentration at 0.25 h,[24],148 µM
same,Activity,Canis familiaris [25],100 mg/kg
same,Activity,Rattus norvegicus [26],Toxic
same,half-life,[27],384 min
same,IC50,Cytochrome P450 2D6,> 100 µM
same,Activity,Rattus norvegicus [28],Toxic
same,clearance,[29],0.4 mL/min/kg
same,bioavailability,[30],45%
same,EC50,Rattus norvegicus [31],67 µM
same,IC50,Cytochrome P450 2C8,> 100 µM
same,EC50,Canis familiaris [32],16.5 µM
same,Activity,Rattus norvegicus [33],560 µM
same,Activity,Rattus norvegicus [34],85%
same,Activity,Mus musculus [35],36%
same,Activity,Mus musculus [36],inactive
same,clearance,[37],1.3 mL/min/kg
same,EC50,[38],1300 nM
same,Activity,[2],inactive
"CC(Cc1nc(-c2ccc(O)cn2)no1)C(=O)NC1=C(C(=O)O)CCCC1 (single isomer, unassigned) [listing 2 of 2 here]",Activity,[1],inactive
same,Activity,Canis lupus familiaris,Active
same,Activity,[2],inactive
O=C(O)c1cccnc1 [NIACIN],Activity,Canis familiaris [16],6 mg/kg
same,Cmax,[20],14.6 µM
same,Activity,Canis familiaris [25],3 mg/kg
same,EC50,Rattus norvegicus [31],2.2 µM
same,EC50,Canis familiaris [32],2.7 µM
same,Activity,Rattus norvegicus [33],9.4 µM
same,Activity,Mus musculus [35],43%
same,Activity,Mus musculus [36],inactive
